Compounds with a hit are over-represented: about 2.3% of the library has one in this group of screens.
CHT inh: inhibitors of human choline transporter CHT. Q9GZV3. CHT-expressing cells, membrane potential dye, choline response; hits give low values. B-score at 10 µM. 310,000 compounds, 0.86% hits. AID 488975;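 active means B-score over 3 SD under the library average, and starting fluorescence ratio not unusually high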;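 further: choline stimulus applied at its EC90 after an EC20 pre-addition; B-score computed on integrated fluorescence ratio after choline addition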
CHT allo act: human CHT allosteric activation. B-score at 10 µM. 310,000 compounds, 0.49% hits. AID 488977. CHT-expressing cells, membrane potential dye, choline EC20; hits give high values; LV-AA mutant CHT in HEK293 cells;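 active means initial fluorescence not abnormally high and integrated response B-score, plate-corrected, over 3 SD above library mean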
GPR7 antag: antagonists of human GPR7 (neuropeptides B/W receptor 1); inhibition, % at 4.4 µM; GPR7-expressing cells, fluorescence antagonist assay; AID 1861; P48145; 290,000 compounds, 1.1% hits; in the data active means inhibition above about 16%, passing the limit was not always enough;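 further: cells stimulated with the agonist NPW; 0% = agonist with vehicle and 100% = vehicle without agonist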
T cell modulator: T cell immune modulation candidate. 330,000 compounds, 0.068% hits. response (vesicle binding), % at 7 µM. 2C CD8+ T cell-vesicle binding, flow cytometry; hits give low values;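 active means response, share of CD8 T cells binding vesicles, and their 90th percentile fluorescence all below set limits, cut at about 80% in these data, passing the limit was not always enough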;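 further: values below 100% mean blocked vesicle binding to the CD8+ T cells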
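Assay system: 2C TCR transgenic mouse naive CD8+ T cells, MACS-purified | Read-out: CD8+ gate FL2 mean fluorescence as % of same-row positive control | Signal: High-throughput flow cytometry with anti-B7-1 and anti-CD8 staining | Timing: Binding step 1.5 h, 37 °C, antibody labelling 20 min, ice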
pCIP destab: p/CIP protein destabilization; Q05BA5; F442A p/CIP-EGFP cells, EGFP fluorescence, 16 h; decrease of EGFP signal, % at 10 µM; 290,000 compounds, 0.01% hits;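 active means EGFP signal decrease of at least 30% at 10 µM or well 3 SD below plate mean, unless failing retest; inactive means the rest, including hits failing retest or dose response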
Target sequence (Q05BA5 1-1403): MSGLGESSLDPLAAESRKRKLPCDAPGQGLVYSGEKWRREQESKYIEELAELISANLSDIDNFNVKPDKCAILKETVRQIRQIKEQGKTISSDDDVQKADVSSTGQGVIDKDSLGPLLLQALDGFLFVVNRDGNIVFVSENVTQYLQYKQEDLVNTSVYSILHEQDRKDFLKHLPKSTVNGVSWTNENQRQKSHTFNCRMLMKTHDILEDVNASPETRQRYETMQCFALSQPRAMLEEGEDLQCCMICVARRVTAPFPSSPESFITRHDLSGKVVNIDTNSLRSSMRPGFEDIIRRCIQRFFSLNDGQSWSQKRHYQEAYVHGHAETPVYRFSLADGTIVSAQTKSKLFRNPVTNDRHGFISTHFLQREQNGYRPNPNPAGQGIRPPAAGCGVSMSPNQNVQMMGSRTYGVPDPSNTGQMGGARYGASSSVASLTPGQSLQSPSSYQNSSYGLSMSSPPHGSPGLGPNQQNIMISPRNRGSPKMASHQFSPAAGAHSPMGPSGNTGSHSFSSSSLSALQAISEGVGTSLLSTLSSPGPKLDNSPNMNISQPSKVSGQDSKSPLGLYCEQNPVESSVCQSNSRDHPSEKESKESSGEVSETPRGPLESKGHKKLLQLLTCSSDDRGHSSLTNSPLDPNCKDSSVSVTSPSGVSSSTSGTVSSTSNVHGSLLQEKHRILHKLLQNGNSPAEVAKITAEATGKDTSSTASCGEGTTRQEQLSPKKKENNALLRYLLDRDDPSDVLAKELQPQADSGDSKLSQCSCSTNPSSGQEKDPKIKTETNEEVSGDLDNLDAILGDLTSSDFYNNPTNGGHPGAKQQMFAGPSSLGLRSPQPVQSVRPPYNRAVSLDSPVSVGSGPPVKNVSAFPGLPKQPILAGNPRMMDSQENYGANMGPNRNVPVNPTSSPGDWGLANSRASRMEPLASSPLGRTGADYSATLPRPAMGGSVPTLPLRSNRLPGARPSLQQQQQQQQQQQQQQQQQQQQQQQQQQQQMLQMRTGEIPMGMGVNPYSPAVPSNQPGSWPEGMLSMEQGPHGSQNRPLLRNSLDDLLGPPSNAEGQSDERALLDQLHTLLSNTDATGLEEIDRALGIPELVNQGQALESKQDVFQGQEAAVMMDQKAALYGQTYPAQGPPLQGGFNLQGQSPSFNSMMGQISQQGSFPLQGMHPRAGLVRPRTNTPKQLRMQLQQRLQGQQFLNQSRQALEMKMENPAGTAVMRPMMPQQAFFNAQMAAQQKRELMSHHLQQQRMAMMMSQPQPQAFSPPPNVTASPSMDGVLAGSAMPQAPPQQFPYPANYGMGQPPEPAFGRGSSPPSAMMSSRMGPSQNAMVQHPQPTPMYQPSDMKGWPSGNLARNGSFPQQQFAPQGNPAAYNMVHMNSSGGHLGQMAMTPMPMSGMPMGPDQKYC
Pemphigus Ab inh: human desmoglein-3 autoantibody binding inhibition; P32926; DSG3-coupled beads, scFv-anti-DSG3-GFP binding, flow cytometry; hits give low values; binding (percent of control), % at 10 µM; 310,000 compounds, 0.48% hits;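 active means binding more than 3 SD below its plate's average and above zero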;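 further: hits lower antibody fragment binding to DSG3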
CHT activ conf: human CHT activation, confirmatory screen. shares compounds with CHT allo act. activation, % at 10 µM. 2,500 compounds, 91% hits. CHT-expressing cells, membrane potential dye fluorescence (FDSS); % of choline EC20–EC90 response window; HEK293 expressing CHT LV-AA mutant; choline added at its EC20;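 active means primary screen active, with duplicate mean activation above negative control mean plus 3 SD, cut at about 11% in these data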
HEK293 MP dye: activity in parental HEK293 cells lacking CHT; shares compounds with CHT allo act; membrane potential dye fluorescence (FDSS); measured after EC20 choline addition; ratio readout change at 10 µM, hits read low; 2,500 compounds, 62% hits; AID 623908;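 active means duplicate-averaged ratio beyond 3 SD from buffer wells, up or down, though filed actives are nearly all decreases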
An asterisk follows results filed as active; i = inactive; x = no result given.

SMILES	CHT inh	CHT allo act	GPR7 antag	T cell modulator	pCIP destab	Pemphigus Ab inh	CHT activ conf	HEK293 MP dye
Cc1ccc(-n2nnnc2CNC(=O)C(=O)c2c[nH]c3ccccc23)cc1C	x	x	x	x	x	102	x	x
Cc1c(C)c2ccc(OCc3ccc(C(=O)O)o3)c(C)c2oc1=O	i	7.8*	-12	415	-5	100	30*	-40*
Cc1cc(C[n+]2ccsc2N)c2ncccc2c1	i	i	9	75	-4	97	43*	-52*
CC1=C(C(=O)O)CC(S(=O)(=O)O)C1(C)C (centres undefined)	x	x	x	x	x	98	x	x
Nc1nonc1C(=O)NCCNCc1cc(Br)ccc1OCc1ccc(F)cc1	i	i	16	867	-12	100	x	x
CCN1/C(=C/c2cc[n+](C)cc2)C=Cc2cc(C)ccc21	i	i	-7	355	-17	132	21*	-61*
COc1ccc(C(=O)Nc2nc(C)cc(C)n2)cc1[N+](=O)[O-]	i	i	-8	173	6	103	19*	-39*
CC1CSc2n(-c3cccc(C(F)(F)F)c3)cc(-c3ccccc3)[n+]21 (centres undefined)	i	i	-5	329	-3	113	50*	-31*
COc1ccc(-c2nnc3ccc(SCC(=O)N4CCCCC4)nn23)cc1OC	i	i	-5	462	2	106	20*	i
Cc1ccc(S(=O)(=O)Nc2ccc(C(=O)NCCCN3CCOCC3)cc2)cc1[N+](=O)[O-]	i	i	x	418	x	107	16*	i
CCOC(=O)c1ccc(NC(=O)c2nc(S(=O)(=O)Cc3ccccc3)ncc2Cl)cc1	i	i	22	548	-16	100	x	x
CCCN(CC(=O)Nc1ccccc1C)C(=O)c1ccc(Cl)c(S(=O)(=O)N2CCCC2)c1	i	i	x	604	x	108	x	x
O=C1c2cnc3nc(SCc4ccc(Cl)cc4)nn3c2CC2c3ccccc3CCN12 (centres undefined)	i	6.9*	-11	461	-6	103	-2	i
Cc1c(N2C(=O)/C(=C/c3ccc(N(C)C)cc3)N(C)C2=S)c(=O)n(-c2ccccc2)n1C	x	x	x	x	x	156	x	x
Cc1nnc(SCC(=O)NC2(C#N)CCCCC2)n1N	x	x	x	x	x	98	x	x
COc1ccc([C@H]2C[C@H](n3cc(COC(=O)c4ccccc4)nn3)[C@@H](O)CN2C(=O)c2cccs2)cc1	x	x	x	x	x	100	x	x
Cc1sc2c(=O)n3c(nc2c1C(=O)NCCCN1CCOCC1)CCCCC3	i	6.9*	20	170	6	91	51*	-40*
Cn1c(N/N=C/c2c[nH]c3ccccc23)nc2ccccc21	i	i	1	170	-6	113	33*	-59*
CCN(CC)CCNc1nc2c(c(=O)n(C)c(=O)n2C)n1C/C=C(/C)Cl	i	i	2	305	-2	100	68*	-42*
COc1cccc(N2C(=O)CC(N3CCN(S(=O)(=O)c4ccccc4[N+](=O)[O-])CC3)C2=O)c1 (centres undefined)	x	x	x	x	x	101	x	x
Cc1nc2ccccc2c2oc(C(=O)N3CCC(N4CCCCC4)CC3)cc12	i	7*	13	281	2	137	49*	-41*
CCOC(=O)c1ccc2c(c1)[n+](CC)c(C)n2-c1ccccc1	i	i	0	196	-4	89	x	x
C[C@@H]1CN([C@@H](C)CO)C(=O)CCCn2cc(nn2)CO[C@H]1CN(C)S(=O)(=O)c1cn(C)cn1	x	x	x	x	x	104	x	x
Cc1cc(C)nc(/N=C(\N)Nc2ccc(S(=O)(=O)Nc3nc(C)cc(C)n3)cc2)n1	i	8.7*	-14	263	-1	x	59*	-58*
COC(=O)c1c(C)nc2ccccc2c1-c1ccccc1	i	i	-1	335	-10	94	x	x
SMILES	CHT inh	CHT allo act	GPR7 antag	T cell modulator	pCIP destab	Pemphigus Ab inh	CHT activ conf	HEK293 MP dye
O=C1[C@@H]2C(c3ccccc3Cl)=NO[C@@H]2C(=O)N1Cc1ccccc1	i	i	-5	177	-1	99	x	x
COCCNC(=O)/C(C#N)=C/c1c(N2CCN(c3ccccc3)CC2)nc2ccccn2c1=O	i	i	-17	165	-1	100	x	x
Cc1cnc(C(=O)Nc2cc(S(=O)(=O)N3CCOCC3)ccc2N2CCN(C)CC2)cn1	i	9.7*	-2	i	-16	x	51*	-57*
Nc1ccc(-c2cnc(N)c(C(=O)c3cccnc3)n2)cn1	x	x	x	x	x	102	x	x
CS(=O)(=O)c1nc(-c2ccc(Br)cc2)cc(-c2ccccc2)c1C#N	i	i	6	196	0	103	x	x
CCCNC(=S)N1CCC(C(=O)c2ccc(OC)cc2)CC1	i	6.7*	-3	294	1	259	-20	i
COc1ccc(-c2cc(Cl)cc3c(=O)c4ccccc4n(C)c23)cc1F	i	7.3*	3	294	2	93	26*	i
CC(=O)N1CC2(CC(c3ccccc3C(F)(F)F)=NO2)CN1c1ccc(Cl)cc1 (centres undefined)	x	x	x	x	x	100	x	x
CCOC(=O)C1=C(C(=O)OCC)c2ccc(OC)c(OC)c2C1	x	x	x	x	x	91	x	x
c1ccc(Cn2ncc3c(NCc4ccco4)ncnc32)cc1	i	i	4	270	-3	92	x	x
CSc1nc(NCCCO)c2c3c(sc2n1)CN(C)CC3	i	i	-9	469	-2	110	41*	-47*
CCc1ccc(Nc2n[n+](-c3ccccc3)c(-c3ccc(SC)cc3)s2)cc1	i	11*	34	724	-2	96	26*	i
CCCc1ccc(S(=O)(=O)N2CCN(Cc3ccco3)CC2)cc1	i	i	10	194	-13	117	x	x
CCOc1ccc(CN(C)C(=O)c2cccc(S(=O)(=O)Nc3ccccc3OC)c2)cc1OC	x	x	x	x	x	97	x	x
CN(C)CCCn1c(NCc2ccc3c(c2)OCO3)nc2ccccc21	i	i	-3	130	4	94	35*	-50*
CCOC(=O)c1ccc(NC(=O)c2nc[nH]c2C(=O)N(C)CCO)cc1	x	x	x	x	x	99	x	x
CCCCCn1c2c(c(=N)c3ccccc31)CCC2	i	6.7*	-1	234	-16	99	41*	-65*
CC1(C)CC(=O)C=C(c2cccc(OC(=O)c3ccc(-c4ccccc4)cc3)c2)C1=O	x	x	x	x	x	96	x	x

From PubChem BioAssay
